Data as given in ChEMBL document CHEMBL3351725, “Design, synthesis and biological evaluation of (E)-3-(3,4-dihydroxyphenyl)acrylylpiperazine derivatives as a new class of tubulin polymerization inhibitors” (Bioorg Med Chem, 2014).
≈ marks a conversion by molar mass, not a printed value.

How the values were obtained:
[1] = Antiproliferative activity against mouse B16F10 cells after 48 hrs by MTT assay; assay type: functional, cell-based; conditions: B16-F10, 48 h
Method in brief: (§1)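 Cells diluted to 2 × 10⁴ cells/mL in complete medium, seeded in 96-well plates and incubated 24 h at 37 °C, 5% CO₂ before compound addition at preset concentrations; colchicine and CA-4 as positive references. After 48 h exposure, MTT added; 4 h later 10% SDS-5% isobutyl alcohol-0.01 M HCl extraction solution added, overnight at 37 °C, absorbance read at 570 nm.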

A549 = test: Antiproliferative activity against human A549 cells after 48 hrs by MTT assay; assay type: functional, cell-based; conditions: A549, 48 h; method in brief: as §1
MCF7 [2] = test: Antiproliferative activity against human MCF7 cells after 48 hrs by MTT assay; assay type: functional, cell-based; conditions: MCF7, 48 h; method in brief: as §1
Tubulin = Tubulin (Bos taurus, UniProt Q6B856+Q862L2+Q862F3); test: Inhibition of bovine brain tubulin polymerization after 20 mins by turbidimetric method
MCF7 [3] = test: Cell cycle arrest in human MCF7 cells assessed as accumulation at G0/G1 phase at 1 ug/ml after 24 hrs by flow cytometry (reference value: 62.34 %); assay type: functional
MCF7 [4] = test: Cell cycle arrest in human MCF7 cells assessed as accumulation at S phase at 1 ug/ml after 24 hrs by flow cytometry (reference value: 13.05 %); assay type: functional
MCF7 [5] = test: Cell cycle arrest in human MCF7 cells assessed as accumulation at G2/M phase at 1 ug/ml after 24 hrs by flow cytometry (reference value: 24.61 %); assay type: functional
MCF7 [6] = test: Cell cycle arrest in human MCF7 cells assessed as accumulation at G2/M phase at 2 ug/ml after 24 hrs by flow cytometry (reference value: 24.61 %); assay type: functional
MCF7 [7] = test: Cell cycle arrest in human MCF7 cells after 24 hrs by flow cytometry; assay type: functional, cell-based
MCF7 [8] = test: Cell cycle arrest in human MCF7 cells assessed as accumulation at G0/G1 phase at 2 ug/ml after 24 hrs by flow cytometry (reference value: 62.34 %); assay type: functional
MCF7 [9] = test: Cell cycle arrest in human MCF7 cells assessed as accumulation at S phase at 2 ug/ml after 24 hrs by flow cytometry (reference value: 13.05 %); assay type: functional

IC50 (A549) [µg/mL] | IC50 (MCF7 [2]) [µg/mL] | IC50 (Tubulin) [µM] | SMILES | IC50 [1] [µg/mL] | Activity (MCF7 [3]) [%] | Activity (MCF7 [4]) [%] | Activity (MCF7 [5]) [%] | Activity (MCF7 [6]) [%] | Activity (MCF7 [7]) | Activity (MCF7 [8]) [%] | Activity (MCF7 [9]) [%]
0.98 (≈ 2.77 µM) | 0.54 (≈ 1.52 µM) | 1.72 | COc1ccccc1N1CCN(C(=O)/C=C/c2ccc(O)c(O)c2)CC1 | 1.23 (≈ 3.47 µM) |  |  |  |  |  |  | 
6.54 (≈ 23.7 µM) | 2.06 (≈ 7.45 µM) | 12.78 | CCN1CCN(C(=O)/C=C/c2ccc(O)c(O)c2)CC1 | 6.44 (≈ 23.3 µM) |  |  |  |  |  |  | 
0.73 (≈ 1.62 µM) | 0.43 (≈ 0.955 µM) | 1.44 | O=C(/C=C/c1ccc(O)c(O)c1)N1CCN(C(c2ccc(F)cc2)c2ccc(F)cc2)CC1 | 0.52 (≈ 1.15 µM) |  |  |  |  |  |  | 
1.44 (≈ 4.01 µM) | 1.36 (≈ 3.79 µM) | 5.46 | O=C(/C=C/c1ccc(O)c(O)c1)N1CCN(c2ccccc2Cl)CC1 | 1.82 (≈ 5.07 µM) |  |  |  |  |  |  | 
1.27 (≈ 3.58 µM) | 0.92 (≈ 2.6 µM) | 3.08 | COc1cccc(N2CCN(C(=O)/C=C/c3ccc(O)c(O)c3)CC2)c1 | 1.46 (≈ 4.12 µM) |  |  |  |  |  |  | 
1.56 (≈ 4.22 µM) | 1.14 (≈ 3.09 µM) | 4.86 | O=C(/C=C/c1ccc(O)c(O)c1)N1CCN(c2ccc([N+](=O)[O-])cc2)CC1 | 1.79 (≈ 4.85 µM) |  |  |  |  |  |  | 
1.74 (≈ 4.43 µM) | 1.24 (≈ 3.16 µM) | 5.89 | O=C(/C=C/c1ccc(O)c(O)c1)N1CCN(c2cccc(C(F)(F)F)c2)CC1 | 2.01 (≈ 5.12 µM) |  |  |  |  |  |  | 
1.29 (≈ 3.6 µM) | 1.34 (≈ 3.73 µM) | 5.28 | O=C(/C=C/c1ccc(O)c(O)c1)N1CCN(c2cccc(Cl)c2)CC1 | 1.71 (≈ 4.77 µM) |  |  |  |  |  |  | 
1.68 (≈ 4.27 µM) | 1.12 (≈ 2.85 µM) | 4.42 | O=C(/C=C/c1ccc(O)c(O)c1)N1CCN(c2cccc(Cl)c2Cl)CC1 | 2.01 (≈ 5.11 µM) |  |  |  |  |  |  | 
1.02 (≈ 2.89 µM) | 0.78 (≈ 2.21 µM) | 2.98 | Cc1ccc(N2CCN(C(=O)/C=C/c3ccc(O)c(O)c3)CC2)c(C)c1 | 1.43 (≈ 4.06 µM) |  |  |  |  |  |  | 
0.8 (≈ 1.78 µM) | 0.48 (≈ 1.07 µM) | 1.56 | O=C(/C=C/c1ccc(O)c(O)c1)N1CCN(C(c2ccccc2)c2ccc(Cl)cc2)CC1 (configuration not stated) | 0.68 (≈ 1.51 µM) |  |  |  |  |  |  | 
2.32 (≈ 7.13 µM) | 1.82 (≈ 5.59 µM) | 11.61 | O=C(/C=C/c1ccc(O)c(O)c1)N1CCN(c2ccccn2)CC1 | 3.01 (≈ 9.25 µM) |  |  |  |  |  |  | 
0.93 (≈ 2.62 µM) | 0.52 (≈ 1.47 µM) | 1.86 | COc1ccc(N2CCN(C(=O)/C=C/c3ccc(O)c(O)c3)CC2)cc1 | 1.21 (≈ 3.41 µM) |  |  |  |  |  |  | 
1.25 (≈ 3.65 µM) | 1.44 (≈ 4.21 µM) | 7.39 | O=C(/C=C/c1ccc(O)c(O)c1)N1CCN(c2ccc(F)cc2)CC1 | 1.68 (≈ 4.91 µM) |  |  |  |  |  |  | 
1.74 (≈ 4.42 µM) | 1.28 (≈ 3.25 µM) | 4.93 | O=C(/C=C/c1ccc(O)c(O)c1)N1CCN(c2ccc(Cl)c(Cl)c2)CC1 | 1.66 (≈ 4.22 µM) |  |  |  |  |  |  | 
1.32 (≈ 4.07 µM) | 1.03 (≈ 3.18 µM) | 3.14 | O=C(/C=C/c1ccc(O)c(O)c1)N1CCN(c2ccccc2)CC1 | 1.78 (≈ 5.49 µM) |  |  |  |  |  |  | 
2.98 (≈ 8.81 µM) | 1.48 (≈ 4.37 µM) | 9.28 | O=C(/C=C/c1ccc(O)c(O)c1)N1CCN(Cc2ccccc2)CC1 | 3.12 (≈ 9.22 µM) |  |  |  |  |  |  | 
1.43 (≈ 4.18 µM) | 1.38 (≈ 4.03 µM) | 7.78 | O=C(/C=C/c1ccc(O)c(O)c1)N1CCN(c2ccccc2F)CC1 | 2.43 (≈ 7.1 µM) |  |  |  |  |  |  | 
0.54 (≈ 1.3 µM) | 0.32 (≈ 0.772 µM) | 0.92 | O=C(/C=C/c1ccc(O)c(O)c1)N1CCN(C(c2ccccc2)c2ccccc2)CC1 | 0.44 (≈ 1.06 µM) | 18.33 | 18.18 | 63.39 | 84.36 | Dose-dependent effect | 2.63 | 13.01

SMILES | IC50 (A549) [µg/mL] | IC50 (MCF7 [2]) [µg/mL] | IC50 (Tubulin) [µM] | IC50 [1] [µg/mL] | Activity (MCF7 [3]) [%] | Activity (MCF7 [4]) [%] | Activity (MCF7 [5]) [%] | Activity (MCF7 [6]) [%] | Activity (MCF7 [7]) | Activity (MCF7 [8]) [%] | Activity (MCF7 [9]) [%]
COc1ccc(/C=C\c2cc(OC)c(OC)c(OC)c2)cc1O [COMBRETASTATIN A4] | 0.46 (≈ 1.45 µM) | 0.21 (≈ 0.664 µM) |  | 0.42 (≈ 1.33 µM) |  |  |  |  |  |  | 
COc1cc2c(c(OC)c1OC)-c1ccc(OC)c(=O)cc1[C@@H](NC(C)=O)CC2 [COLCHICINE] | 0.58 (≈ 1.45 µM) | 0.39 (≈ 0.976 µM) |  | 0.48 (≈ 1.2 µM) | 4.6 | 11.78 | 83.62 |  |  |  | 
